Assay outcomes as filed in PubChem BioAssay.
Only some compounds are listed: those with a hit (about 2.5% of all), similar ones and a draw of the others.
UHRF1 binding – UHRF1 methyl-DNA binding inhibition | Q96T88 | UHRF1 binding to methylated oligo, TR-FRET | inhibition, % at 4.4 µM | actives 0.75% (n = 370,000) | AID 687016; in the data active = inhibition above about 21%;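 note: UHRF1 SRA domain binding a hemimethylated CpG hairpin DNA probe; 0% = median of test compound wells and 100% = reference inhibitor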
MBD2 DNA inh – inhibitors of human MBD2 binding to methylated oligonucleotide; Q9UBB5; AID 686964; actives 0.31% (n = 370,000); inhibition, % at 4.4 µM; TR-FRET; in the data active = inhibition above about 13%
ABHD5-PLIN5 inh – inhibitors of human ABHD5-perilipin-5 interaction. Q00G26+Q8WTS1. Split G. princeps luciferase complementation, luminescence, 4 h. inhibition, % at 4 µM. actives 0.78% (n = 360,000);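 active = inhibition above the mean inhibition across every tested compound plus 3 SD, cut at about 22% in these data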;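 note: 0% = DMSO only wells and the 100% control is not disclosed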
Beta2AR agonist – agonists of human beta-2 adrenergic receptor inducing internalization; P07550; Am2.2-beta2AR cells, FAP receptor internalization, flow cytometry; response, % (concentration not given with the values); actives 0.43% (n = 340,000); AID 504454;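 active = response above a set limit, near 3 SD of response in nonfluorescent compounds, cut at about 42% in these data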
Rin1-Abl PPI inh – human Rin1-Abl interaction inhibition; AID 588664; P00519+Q13671; actives 0.4% (n = 360,000); TR-FRET Rin1/Abl binding, biochemical; inhibition, % at 7.35 µM; in the data active = inhibition above about 5%, passing the limit was not always enough
Arr AP2 block – blocks beta-arrestin peptide binding to AP2 adaptin; FITC-arrestin peptide / GST-AP2 beads, flow cytometry; AP2 beta2 appendage carries R879A mutation; inhibition, % at 10 µM; actives 0.31% (n = 340,000);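 active = inhibition above a set limit, near 3 SD of compounds lacking own fluorescence, cut at about 54% in these data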;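 note: plate controls were DMSO wells for no effect and 5 µM unlabelled arrestin peptide for full effect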
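Material – GST-tagged AP2 beta2-adaptin appendage (R879A) on 4 µm glutathione beads · Probe or stimulus – fluorescein-tagged arrestin peptide at 50 nM final · Timing – 12 min plus 1 h, RT · Detection – bead flow cytometry, FITC channel · Read-out basis – inhibition as reduced fluorescein signal on beads, percent · Medium – PBS plus Tween 20 (0.05%) and BSA (0.1%)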
ABHD5 PLIN5 conf – confirmation of human ABHD5-PLIN5 interaction inhibitors; biochemical ABHD5-PLIN5 interaction, luminescence; AID 651612; inhibition, % at 4 µM; shares compounds with ABHD5-PLIN5 inh; actives 67% (n = 2,200); in the data active = inhibition above about 23%;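 note: 0% = DMSO vehicle wells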
HNF4 counter – active in HNF4 split-luciferase counter-screen for ABHD5-PLIN5 inhibitors | inhibition, % at 4 µM | shares compounds with ABHD5-PLIN5 inh | HNF4 dimerization, luminescence, biochemical | actives 77% (n = 2,200);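 active = mean inhibition across replicate wells exceeding the computed hit threshold, cut at about 13% in these data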;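 note: light from luciferase halves that rejoin when HNF4 fusion proteins dimerize; 0% = DMSO only wells and the 100% control is not given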
Target sequence (P41235 whole entry, looked up, the tested form may be a part): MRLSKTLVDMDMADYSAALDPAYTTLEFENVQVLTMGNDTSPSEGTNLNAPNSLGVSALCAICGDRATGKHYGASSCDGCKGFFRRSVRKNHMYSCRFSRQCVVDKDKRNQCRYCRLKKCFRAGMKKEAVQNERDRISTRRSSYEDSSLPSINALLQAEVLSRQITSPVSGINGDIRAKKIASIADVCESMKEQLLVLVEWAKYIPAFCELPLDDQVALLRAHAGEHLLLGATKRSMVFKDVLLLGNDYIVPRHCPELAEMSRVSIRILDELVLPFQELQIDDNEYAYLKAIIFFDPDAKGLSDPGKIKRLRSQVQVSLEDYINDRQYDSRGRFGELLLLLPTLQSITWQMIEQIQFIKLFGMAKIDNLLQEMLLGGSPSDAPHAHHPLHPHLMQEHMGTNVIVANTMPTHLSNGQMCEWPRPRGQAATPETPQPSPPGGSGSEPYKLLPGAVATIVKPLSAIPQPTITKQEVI
* marks the source's active call; other numbers are inactive results.

`O=C(Nc1cccc(C(F)(F)F)c1)/C(=C/c1ccco1)NC(=O)c1cccs1` gave UHRF1 binding -4.3, MBD2 DNA inh 2.7, ABHD5-PLIN5 inh 30.4*, Beta2AR agonist -1.4, Rin1-Abl PPI inh -0.2, Arr AP2 block 7.5, ABHD5 PLIN5 conf 9.7 and HNF4 counter 11.4.
Screening S=C(NCc1ccccc1)NCc1cccc(Cl)c1 returned UHRF1 binding 3.1, MBD2 DNA inh -0.6, ABHD5-PLIN5 inh 4.0, Beta2AR agonist -8.8, Rin1-Abl PPI inh 1.8 and Arr AP2 block 8.5.
`COc1ccc(/C=C2/CSC/C(=C/c3ccc(OC)c(OC)c3)C2=O)cc1OC` gave UHRF1 binding -0.8, MBD2 DNA inh -3.8, ABHD5-PLIN5 inh 55.5*, Beta2AR agonist 0.5, Rin1-Abl PPI inh 4.4, Arr AP2 block 41.6, ABHD5 PLIN5 conf 80.8* and HNF4 counter 67.6*.
CCN(CC(=O)Nc1c(F)cccc1F)C(=O)CSCC(=O)Nc1ccc(OC)cc1 was read as UHRF1 binding -0.4, MBD2 DNA inh 0.2, ABHD5-PLIN5 inh 26.1*, Beta2AR agonist 0.0, Rin1-Abl PPI inh 3.0, Arr AP2 block 6.7, ABHD5 PLIN5 conf 2.8 and HNF4 counter -4.5.
`CC(C)(C)OC(=O)N1CCCC(C(=O)Nc2ccc(C(=O)NC3CC3)cc2)C1` (stereo not drawn) gave UHRF1 binding 18.8, MBD2 DNA inh 8.8, ABHD5-PLIN5 inh 35.2*, Beta2AR agonist 1.8, Rin1-Abl PPI inh -3.4, Arr AP2 block -10.2, ABHD5 PLIN5 conf 2.3 and HNF4 counter 5.2.
For COc1cc(NC(=O)c2ccccc2)c(OC)cc1Cl the results were UHRF1 binding -0.2, MBD2 DNA inh -1.0, ABHD5-PLIN5 inh 1.2, Beta2AR agonist 1.4, Rin1-Abl PPI inh -2.7 and Arr AP2 block 5.9.
For COC(=O)[C@]12C[C@H](CC(=O)N3CCCCC3)C(=O)N(Cc3ccc4c(c3)OCO4)C1=C[C@H](C(C)C)O[C@@H]2C1CC1 the results were UHRF1 binding 0.0 and MBD2 DNA inh 0.1.
O=C(/C=C/c1ccc(Cl)cc1)c1cccnc1 was read as UHRF1 binding 4.7, MBD2 DNA inh -3.4, ABHD5-PLIN5 inh 79.6*, Beta2AR agonist -8.8, Rin1-Abl PPI inh 5.0, Arr AP2 block 0.7, ABHD5 PLIN5 conf 96.0* and HNF4 counter 100.4*.
Screening O=C(NCC1CCN(C(=O)C(=O)c2cc3ccccc3o2)CC1)c1ccc2c(c1)OCO2 returned UHRF1 binding 0.4 and MBD2 DNA inh -1.6.
N#Cc1ccc(/C=C/C(=O)c2cccnc2)cc1 was read as UHRF1 binding 0.9, MBD2 DNA inh 2.0, ABHD5-PLIN5 inh 81.8*, Beta2AR agonist 0.9, Rin1-Abl PPI inh 1.2, Arr AP2 block -15.4, ABHD5 PLIN5 conf 92.2* and HNF4 counter 95.8*.
Cc1nc([N+](=O)[O-])c(Sc2nc3ccc([N+](=O)[O-])cc3[nH]2)n1Cc1ccccc1 was read as UHRF1 binding 1.0, MBD2 DNA inh -3.6, ABHD5-PLIN5 inh 27.7*, Beta2AR agonist 8.0, Rin1-Abl PPI inh 1.0, Arr AP2 block 3.9, ABHD5 PLIN5 conf 45.4* and HNF4 counter 37.6*.
Screening O=C(Oc1ccccc1/C=C\C(=O)c1cc2ccccc2o1)c1cccc(F)c1 returned UHRF1 binding 3.5, MBD2 DNA inh 3.9, ABHD5-PLIN5 inh 32.4*, Beta2AR agonist 24.5, Rin1-Abl PPI inh -0.6, Arr AP2 block 13.8, ABHD5 PLIN5 conf 98.8* and HNF4 counter 94.6*.
`CCN(CC)CCCNc1nc(-c2ccccc2)nc2ccccc12` gave UHRF1 binding 5.6, MBD2 DNA inh 3.0, ABHD5-PLIN5 inh 5.0, Beta2AR agonist 2.2, Rin1-Abl PPI inh 0.8 and Arr AP2 block -6.4.
COc1cccc(C(=O)Oc2ccccc2/C=C\C(=O)c2cc3ccccc3o2)c1 was read as UHRF1 binding -0.8, MBD2 DNA inh -4.7, ABHD5-PLIN5 inh 83.4*, Beta2AR agonist 10.6, Rin1-Abl PPI inh 1.5, Arr AP2 block 0.1, ABHD5 PLIN5 conf 98.6* and HNF4 counter 101.5*.
`CC(C)(C)NC(=O)C(c1cccnc1)N(C(=O)c1cnc[nH]1)c1ccc(C(C)(C)C)cc1` (stereo not drawn) gave UHRF1 binding -0.9 and MBD2 DNA inh -4.0.
